Reference: ChEMBL document CHEMBL4765399, “Design, synthesis, and biological evaluation of 5-((8-methoxy-2-methylquinolin-4-yl)amino)-1H-indole-2-carbohydrazide derivatives as novel Nur77 modulators” (Eur J Med Chem, 2020)

Tests used:
HepG2 = assay: Antiproliferative activity against human HepG2 cells assessed as reduction in cell viability incubated for 48 hrs by MTT assay; assay type: functional, cell-based; settings: HepG2, 48 h
Method in brief: (§1)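 MTT assay after 48 h exposure at six concentrations, range chosen by cytotoxicity. Inhibition = (ODcontrol − ODtest)/ODcontrol × 100%; IC50 is the concentration halving OD versus untreated cells. Means ± SD of three independent determinations. HepG2 and SMMC-7721 grown in DMEM, QGY-7703 and LO2 in RPMI 1640, with 10% FBS at 37 °C.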

SMMC-7721 = assay: Antiproliferative activity against human SMMC-7721 cells assessed as reduction in cell viability incubated for 48 hrs by MTT assay; assay type: functional, cell-based; settings: SMMC-7721, 48 h; method in brief: as §1
L02 = assay: Cytotoxicity against human L02 cells assessed as reduction in cell viability incubated for 48 hrs by MTT assay; assay type: cell-based; settings: L02, 48 h; method in brief: as §1
QGY-7703 = assay: Antiproliferative activity against human QGY-7703 cells assessed as reduction in cell viability incubated for 48 hrs by MTT assay; assay type: functional, cell-based; settings: QGY-7703, 48 h; method in brief: as §1
[1] = molecular target: Nuclear receptor subfamily 4immunitygroup A member 1 (Homo sapiens, UniProt P22736); assay: Binding affinity to Nur77 ligand binding domain (unknown origin) at 10 uM by surface plasmon resonance analysis; settings: filed as modulator
Sequence of Nuclear receptor subfamily 4immunitygroup A member 1 (P22736 whole entry, the tested form may be a part): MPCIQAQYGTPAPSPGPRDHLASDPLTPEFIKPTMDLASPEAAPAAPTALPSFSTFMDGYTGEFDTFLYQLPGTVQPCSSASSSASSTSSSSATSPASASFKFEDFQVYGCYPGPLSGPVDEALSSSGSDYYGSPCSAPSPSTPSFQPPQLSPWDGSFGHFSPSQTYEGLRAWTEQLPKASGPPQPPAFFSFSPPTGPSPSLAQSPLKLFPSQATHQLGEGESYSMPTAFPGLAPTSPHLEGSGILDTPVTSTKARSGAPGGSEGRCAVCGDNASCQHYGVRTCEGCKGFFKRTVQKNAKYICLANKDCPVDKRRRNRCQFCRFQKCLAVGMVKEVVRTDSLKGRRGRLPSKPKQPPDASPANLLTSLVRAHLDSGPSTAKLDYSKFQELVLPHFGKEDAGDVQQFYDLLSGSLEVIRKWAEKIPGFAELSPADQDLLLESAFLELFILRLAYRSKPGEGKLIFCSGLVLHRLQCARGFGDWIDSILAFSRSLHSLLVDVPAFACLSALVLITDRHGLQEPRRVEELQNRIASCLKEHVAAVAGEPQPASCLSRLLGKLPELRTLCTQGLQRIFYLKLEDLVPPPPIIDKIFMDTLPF
Method in brief: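 Single-concentration SPR screen at 10.0 µM against Nur77-LBD; binding given as RU response.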

Row | IC50 (HepG2) [µM] | IC50 (SMMC-7721) [µM] | Activity [1] [RU] | Compound | IC50 (L02) [µM] | IC50 (QGY-7703) [µM]
1 | 6.62 | > 20 | – | COc1ccc2[nH]c(C)c(/C=N/NC(=O)c3cc4cc(Nc5cc(C)nc6c(OC)cccc56)ccc4[nH]3)c2c1 | > 20 | 14.1
2 | > 20 | > 20 | – | COc1cccc2c(Nc3ccc4[nH]c(C(=O)N/N=C/c5ccc([N+](=O)[O-])cc5O)cc4c3)cc(C)nc12 | > 20 | > 20
3 | 6.32 | 8.43 | – | COc1ccc(/C=N/NC(=O)c2cc3cc(Nc4cc(C)nc5c(OC)cccc45)ccc3[nH]2)c(OC)c1OC | 13.7 | 3.78
4 | > 20 | > 20 | – | COc1cccc2c(Nc3ccc4[nH]c(C(=O)N/N=C/c5ccc(C(F)(F)F)cc5C(F)(F)F)cc4c3)cc(C)nc12 | > 20 | > 20
5 | 8.15 | > 20 | – | COc1cccc2c(Nc3ccc4[nH]c(C(=O)N/N=C/c5ccc(O)cc5O)cc4c3)cc(C)nc12 | 15.9 | > 20
6 | > 20 | > 20 | – | COc1cccc2c(Nc3ccc4[nH]c(C(=O)N/N=C/c5ccc(O)cc5)cc4c3)cc(C)nc12 | 9.31 | 14.1
7 | 1.22 | 1.38 | – | COc1cccc2c(Nc3ccc4[nH]c(C(=O)N/N=C/c5ccccc5F)cc4c3)cc(C)nc12 | 2.48 | 5.42
8 | 7.45 | > 20 | – | COc1cccc2c(Nc3ccc4[nH]c(C(=O)N/N=C/c5cc(C(C)(C)C)c(O)c(C(C)(C)C)c5)cc4c3)cc(C)nc12 | 3.54 | 4.02
9 | > 20 | > 20 | – | COc1cccc2c(Nc3ccc4[nH]c(C(=O)N/N=C/c5cc(O)ccc5O)cc4c3)cc(C)nc12 | > 20 | > 20
10 | > 20 | > 20 | – | COc1ccc(/C=N/NC(=O)c2cc3cc(Nc4cc(C)nc5c(OC)cccc45)ccc3[nH]2)cc1OC | > 20 | > 20
11 | > 20 | > 20 | – | COc1cc(/C=N/NC(=O)c2cc3cc(Nc4cc(C)nc5c(OC)cccc45)ccc3[nH]2)cc(OC)c1 | > 20 | > 20
12 | 10.4 | > 20 | – | COc1cccc2c(Nc3ccc4[nH]c(C(=O)N/N=C/c5ccc(C#N)cc5)cc4c3)cc(C)nc12 | 2.8 | 2.36
13 | 1.09 | 4.89 | – | COc1cccc(/C=N/NC(=O)c2cc3cc(Nc4cc(C)nc5c(OC)cccc45)ccc3[nH]2)c1OC | 2.79 | 1.96
14 | 7.47 | 16.2 | – | COc1ccc(/C=N/NC(=O)c2cc3cc(Nc4cc(C)nc5c(OC)cccc45)ccc3[nH]2)c(OC)c1 | 5.72 | 5
15 | > 20 | > 20 | – | COc1cccc2c(Nc3ccc4[nH]c(C(=O)N/N=C/c5ccnc6ccccc56)cc4c3)cc(C)nc12 | > 20 | 15.5
16 | 1.24 | 0.98 | – | COc1cccc2c(Nc3ccc4[nH]c(C(=O)N/N=C/c5ccccc5Cl)cc4c3)cc(C)nc12 | 3.68 | 1.06
17 | > 20 | > 20 | – | COc1cccc2c(Nc3ccc4[nH]c(C(=O)N/N=C/c5ccc[nH]5)cc4c3)cc(C)nc12 | > 20 | > 20
18 | 5.44 | 6.49 | – | COc1cccc2c(Nc3ccc4[nH]c(C(=O)N/N=C/c5cccs5)cc4c3)cc(C)nc12 | 6.33 | 1.53

Row | IC50 (HepG2) [µM] | IC50 (SMMC-7721) [µM] | Activity [1] [RU] | Compound | IC50 (L02) [µM] | IC50 (QGY-7703) [µM]
19 | > 20 | > 20 | – | COc1cccc2c(Nc3ccc4[nH]c(C(=O)N/N=C/c5cccnc5)cc4c3)cc(C)nc12 | > 20 | > 20
20 | 14.7 | 4.37 | – | COc1cccc2c(Nc3ccc4[nH]c(C(=O)N/N=C/c5ccccn5)cc4c3)cc(C)nc12 | 10.3 | > 20
21 | > 20 | 1.75 | – | COc1cccc(/C=N/NC(=O)c2cc3cc(Nc4cc(C)nc5c(OC)cccc45)ccc3[nH]2)c1 | 9.85 | > 20
22 | 16.6 | 11 | – | COc1ccc(/C=N/NC(=O)c2cc3cc(Nc4cc(C)nc5c(OC)cccc45)ccc3[nH]2)c2ccccc12 | 9.16 | 4.61
23 | 1.98 | 0.73 | 91 | COc1ccc(/C=N/NC(=O)c2cc3cc(Nc4cc(C)nc5c(OC)cccc45)ccc3[nH]2)cc1C(F)(F)F | 5.23 | 0.4
24 | > 20 | > 20 | – | COc1cc(/C=N/NC(=O)c2cc3cc(Nc4cc(C)nc5c(OC)cccc45)ccc3[nH]2)cc(OC)c1OC | > 20 | > 20
25 | > 20 | > 20 | – | COc1ccc(/C=N/NC(=O)c2cc3cc(Nc4cc(C)nc5c(OC)cccc45)ccc3[nH]2)cc1Br | 1.2 | 1.89
26 | > 20 | > 20 | – | COc1cccc2c(Nc3ccc4[nH]c(C(=O)N/N=C/c5ccncc5)cc4c3)cc(C)nc12 | > 20 | > 20
27 | 4.19 | > 20 | – | COc1cccc2c(Nc3ccc4[nH]c(C(=O)N/N=C/c5cccc(C(F)(F)F)c5)cc4c3)cc(C)nc12 | 13.5 | 5.39
28 | 2.1 | 4.58 | – | COc1ccccc1/C=N/NC(=O)c1cc2cc(Nc3cc(C)nc4c(OC)cccc34)ccc2[nH]1 | 5.17 | 3.4
29 | 7.52 | 11.7 | – | COc1cccc(OC)c1/C=N/NC(=O)c1cc2cc(Nc3cc(C)nc4c(OC)cccc34)ccc2[nH]1 | 7.31 | > 20
30 | > 20 | > 20 | – | COc1cccc2c(Nc3ccc4[nH]c(C(=O)N/N=C/c5cc(C(F)(F)F)ccc5Br)cc4c3)cc(C)nc12 | > 20 | 12.7
31 | 2.92 | 3.14 | – | COc1cccc2c(Nc3ccc4[nH]c(C(=O)N/N=C/c5cccc(C)c5)cc4c3)cc(C)nc12 | 3.16 | 1.74
32 | 0.69 | 1.21 | 88.2 | COc1ccc(/C=N/NC(=O)c2cc3cc(Nc4cc(C)nc5c(OC)cccc45)ccc3[nH]2)cc1 | 0.76 | > 20
33 | > 20 | 18.8 | – | COc1cccc2c(Nc3ccc4[nH]c(C(=O)N/N=C/c5cc6ccccc6nc5Cl)cc4c3)cc(C)nc12 | > 20 | 9.31
34 | 2.93 | 5.25 | – | O=C(O)c1ccc2cc(-c3ccc(O)c(C45CC6CC(CC(C6)C4)C5)c3)ccc2c1 [O-DEMETHYLATED ADAPALENE] | 10.1 | 2.38
35 | 2.17 | > 20 | – | COc1cccc2c(Nc3ccc4[nH]c(C(=O)N/N=C/c5ccc(F)c(C(F)(F)F)c5)cc4c3)cc(C)nc12 | > 20 | 2.43

Row | Compound | IC50 (HepG2) [µM] | IC50 (SMMC-7721) [µM] | Activity [1] [RU] | IC50 (L02) [µM] | IC50 (QGY-7703) [µM]
36 | CC1=C(O)C(=O)C=C2C1=CC=C1[C@@]2(C)CC[C@@]2(C)[C@@H]3C[C@](C)(C(=O)O)CC[C@]3(C)CC[C@]12C [CELASTROL] | 1.3 | 1.07 | – | 1.94 | 2.43
